Measured values gathered from unrelated publications.
Lines come from different studies, so protocols differ.
Target: Mitogen-activated protein kinase kinase kinase kinase 5 (MAP4K5, Homo sapiens, UniProt Q9Y4K4)

COc1cc2ncnc(Nc3ccc(Oc4ccccc4)c(C)c3C)c2cc1OC — inhibition (enzyme activity; inhibitor; 1 µM): -2%
CN(C)c1nccc(-c2cnc3ncccn23)n1 — remaining binding (binding; 1 µM): 100%
COc1cc(Nc2cnc(C#N)c(O[C@H](C)CN(C)C)n2)ncc1-c1cnn(C)c1 — remaining activity (enzyme activity; inhibitor; radiometric; 1 µM): 46%
FC(F)(F)Oc1cccc(-c2cnc3ccc(-c4ccncc4)nn23)c1 — activity vs control (enzyme activity; inhibitor; radiometric; 1 µM): 110%
CS(=O)(=O)c1cc(C2(NC(=O)c3cncc4c3cnn4-c3ccc(F)cc3)CC2)ccn1 — remaining binding (cell-free assay; competition with immobilised ligand; 1 µM): 98%
N#CCCc1ccc2c(c1)-c1[nH]c3ccc([N+](=O)[O-])cc3c1CC(=O)N2 — remaining signal (cell-free assay; 0.5 µM): 7.61%
COc1cc(/C=C/C(=O)CC(=O)/C=C/c2ccc(O)c(OC)c2)ccc1O — activity vs control (enzyme activity; inhibitor; 1 µM): 87%
CO[C@@H](C)c1c(Nc2ccc([C@H](N(C)C(=O)C3CCS(=O)(=O)CC3)C(F)(F)F)cc2)cnc2cc(Cl)nn12 — remaining binding (cell-free assay; competition with immobilised ligand; 1 µM): 88%
Nc1ncnc2occ(-c3ccc(NC(=O)Nc4cc(C(F)(F)F)ccc4F)cc3)c12 — remaining signal (cell-free assay; inhibitor; 20 µM): 0%
Cc1ccc(NC(=O)c2ccc(CN3CCN(C)CC3)cc2)cc1Nc1nc(-c2cccnc2)cs1 — remaining signal (cell-free assay; 0.5 µM): 97%
Cc1ccc(C(=O)Nc2ccc(CN3CCN(C)CC3)c(C(F)(F)F)c2)cc1C#Cc1cnc2cccnn12 — remaining activity (enzyme activity; inhibitor; 23.5 nM): 69%
CC(C)(C)c1nc2c(s1)c1nc(N)ncc1c1ccc(NS(=O)(=O)c3c(F)cccc3F)c(F)c12 — remaining activity (enzyme activity; inhibitor; radiometric; 1 µM): 87%
CNCc1ccccc1-c1csc([C@H](C)Nc2nc(C)nc3cc(OC)c(OC)cc23)c1 — remaining binding (cell-free assay; competition with immobilised ligand; 1 µM): 100%
O=C1Nc2ccc(Cl)cc2C1=Cc1cc(Cl)c(O)c(Cl)c1 — remaining signal (cell-free assay; 0.5 µM): 75.9%
CCCOc1ccc([C@@H]2[C@@H](C(=O)O)[C@H](c3ccc4c(c3)OCO4)CN2CC(=O)Nc2c(CC)cccc2CC)cc1 — remaining binding (cell-free assay; competition with immobilised ligand; 1 µM): 95%
Cc1sc(C(=O)NC2COC2)cc1-n1cc(NC(=O)Nc2c(F)cccc2Cl)cn1 — remaining activity (enzyme activity; inhibitor; 10 µM): 98.4%
c1ccc(N2CCN(Cc3nc4ccccc4[nH]3)CC2)nc1 — remaining binding (binding; competition with immobilised ligand; 1 µM): 100%
CC(C)(O)[C@H]1CC[C@H](Nc2ccc3ncc(-c4cccc(C(F)(F)F)c4)n3n2)CC1 — remaining activity (enzyme activity; inhibitor; 1 µM): 83.2%
